# Measured values taken from ChEMBL document CHEMBL5678806, “NMS-P937, an orally available, specific small-molecule polo-like kinase 1 inhibitor with antitumor activity in solid and hematologic malignancies” (Mol Cancer Ther, 2012).
# Active and inactive are the calls of the source. No cut-off for these calls is given here.
# What was measured:
# [1] = biological target: Insulin receptor (Homo sapiens, UniProt P06213); assay: Inhibition of N-terminal His6-tagged recombinant human IR (1005 to 1310 residues) expressed in baculovirus infected Sf21 cells assessed as residual activity at 1 uM relative to control
# Insulin receptor, sequence (P06213 28-758 limits assumed): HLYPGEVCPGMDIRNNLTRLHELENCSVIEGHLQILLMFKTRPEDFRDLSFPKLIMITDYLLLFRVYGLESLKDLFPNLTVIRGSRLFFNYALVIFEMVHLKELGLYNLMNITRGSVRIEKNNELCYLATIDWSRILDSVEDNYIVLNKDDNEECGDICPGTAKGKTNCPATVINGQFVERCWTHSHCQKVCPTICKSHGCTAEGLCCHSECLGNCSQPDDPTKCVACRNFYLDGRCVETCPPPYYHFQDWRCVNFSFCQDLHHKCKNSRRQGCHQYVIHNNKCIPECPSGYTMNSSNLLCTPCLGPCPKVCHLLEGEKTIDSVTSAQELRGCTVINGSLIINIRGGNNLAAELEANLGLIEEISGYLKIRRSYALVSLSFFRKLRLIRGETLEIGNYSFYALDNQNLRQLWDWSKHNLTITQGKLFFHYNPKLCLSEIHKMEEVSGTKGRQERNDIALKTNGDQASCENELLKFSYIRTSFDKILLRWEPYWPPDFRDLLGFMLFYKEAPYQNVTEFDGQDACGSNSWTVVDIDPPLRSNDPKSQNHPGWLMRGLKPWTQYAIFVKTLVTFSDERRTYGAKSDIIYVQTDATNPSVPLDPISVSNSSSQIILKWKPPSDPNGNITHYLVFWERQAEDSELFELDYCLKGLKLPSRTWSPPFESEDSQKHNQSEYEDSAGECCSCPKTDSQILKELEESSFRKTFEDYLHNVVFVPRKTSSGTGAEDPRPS
# Insulin receptor, sequence (P06213 763-1382 limits assumed): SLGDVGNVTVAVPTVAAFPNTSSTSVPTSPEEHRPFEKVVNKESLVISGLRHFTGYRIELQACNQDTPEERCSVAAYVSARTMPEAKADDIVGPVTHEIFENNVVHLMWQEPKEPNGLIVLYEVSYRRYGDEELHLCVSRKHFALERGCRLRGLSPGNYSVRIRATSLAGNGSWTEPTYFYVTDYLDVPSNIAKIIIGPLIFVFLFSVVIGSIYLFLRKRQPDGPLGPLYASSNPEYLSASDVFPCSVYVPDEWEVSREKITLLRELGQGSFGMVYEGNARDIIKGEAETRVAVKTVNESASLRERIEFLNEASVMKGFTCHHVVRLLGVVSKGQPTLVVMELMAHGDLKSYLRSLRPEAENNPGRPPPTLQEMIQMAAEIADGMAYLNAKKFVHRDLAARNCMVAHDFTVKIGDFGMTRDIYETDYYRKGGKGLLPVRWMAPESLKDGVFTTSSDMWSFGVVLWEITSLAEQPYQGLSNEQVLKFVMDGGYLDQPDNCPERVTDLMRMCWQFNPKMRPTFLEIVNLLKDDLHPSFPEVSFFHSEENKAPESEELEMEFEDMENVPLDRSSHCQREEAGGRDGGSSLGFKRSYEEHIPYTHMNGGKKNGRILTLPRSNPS
# [2] = tested on: A498; assay: Antiproliferative activity against human A498 cells assessed as inhibition of cell growth incubated for 72 hrs by cell-titer glo assay; format: functional, cell-based; details: A498, 72 h
# Method in brief: (§1)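 Cells seeded 10,000–30,000/cm² (adherent) or 100,000/mL (suspension) in medium with 10% fetal calf serum; after 24 h treated in duplicate with serial dilutions for 72 h. Viable cells read by CellTiter-Glo luminescence; IC50 from sigmoidal fit; at least two independent experiments.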
# [3] = tested on: A2780; assay: Induction of apoptosis in human A2780 cells assessed as PARP cleavage at 0.02 to 0.2 micromol/L incubated for 24 hrs by Western blotting analysis; format: functional, cell-based; details: dose 0.02-0.2 µmol/L
# [4] = tested on: EKVX; assay: Antiproliferative activity against human EKVX cells assessed as inhibition of cell growth incubated for 72 hrs by cell-titer glo assay; format: functional, cell-based; method in brief: as §1
# [5] = tested on: MV4-11; assay: Antiproliferative activity against human MV4-11 cells assessed as inhibition of cell growth incubated for 72 hrs by cell-titer glo assay; format: functional, cell-based; details: MV4-11, 72 h
# Method in brief: (§2)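 Cells from ATCC or ECACC, kept in supplier-recommended medium with 1% penicillin-streptomycin at 37°C, 5% CO₂. Seeded at 10,000–30,000/cm² (adherent) or 100,000/mL (nonadherent) in medium with 10% fetal calf serum. Dosed after 24 h in duplicate with serial dilutions. Viable cells read by CellTiter-Glo 72 h later. IC50 from sigmoidal fit. At least two independent experiments.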
# [6] = biological target: Serine/threonine-protein kinase PLK3 (Homo sapiens) (UniProt Q9H4B4); assay: Inhibition of PLK3 (unknown origin) at 10 micromol/L in presence of [gamma-33P]ATP relative to control; details: dose 10.0 µmol/L
# [7] = tested on: 697; assay: Antiproliferative activity against human 697 cells assessed as inhibition of cell growth incubated for 72 hrs by cell-titer glo assay; format: functional, cell-based; details: Homo sapiens, 697, 72 h; method in brief: as §1
# [8] = biological target: Proto-oncogene tyrosine-protein kinase Src (Homo sapiens) (UniProt P12931); assay: Inhibition of N-Terminal His6-tagged recombinant full-length human c-SRC expressed in Sf21 cells assessed as residual activity at 0.1 uM relative to control
# Proto-oncogene tyrosine-protein kinase Src (Homo sapiens), sequence (P12931 2-536 limits assumed): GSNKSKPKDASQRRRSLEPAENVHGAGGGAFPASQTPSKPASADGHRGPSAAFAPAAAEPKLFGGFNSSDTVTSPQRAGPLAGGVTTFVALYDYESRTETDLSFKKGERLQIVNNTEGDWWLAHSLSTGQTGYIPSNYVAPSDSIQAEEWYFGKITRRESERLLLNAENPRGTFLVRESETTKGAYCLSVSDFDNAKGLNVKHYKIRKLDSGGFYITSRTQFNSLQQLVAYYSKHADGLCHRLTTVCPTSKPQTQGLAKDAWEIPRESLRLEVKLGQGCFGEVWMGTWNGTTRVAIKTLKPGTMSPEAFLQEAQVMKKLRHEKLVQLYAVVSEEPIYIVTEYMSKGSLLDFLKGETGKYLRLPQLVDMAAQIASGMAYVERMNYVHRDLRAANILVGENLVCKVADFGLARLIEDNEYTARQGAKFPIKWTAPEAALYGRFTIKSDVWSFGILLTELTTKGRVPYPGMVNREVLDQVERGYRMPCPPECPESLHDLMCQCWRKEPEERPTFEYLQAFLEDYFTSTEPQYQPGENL
# [9] = Tmax in nu/nu mouse at 10 mg/kg, po by LC-MS analysis; format: ADME, organism-based; details: in vivo
# [10] = tested on: LoVo; assay: Antiproliferative activity against human LoVo cells assessed as inhibition of cell growth incubated for 72 hrs by cell-titer glo assay; format: functional, cell-based
# Method in brief: (§3)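 Cells seeded at 10,000–30,000/cm² (adherent) or 100,000/mL (nonadherent) in medium with 10% fetal calf serum; after 24 h, treated in duplicate with serial dilutions for 72 h. Viable cell number read by CellTiter-Glo luminescence; IC50 from sigmoidal fit; at least two independent experiments.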
# [11] = biological target: Casein kinase 2 (Homo sapiens, UniProt P67870+P68400+P19784+Q8NEV1); assay: Inhibition of alpha-subunit N-terminal 6His- and beta-subunit N-terminal GST-tagged recombinant human CK2 expressed in baculovirus infected Sf21 cells assessed as residual activity at 1 uM relative to control
# [12] = tested on: BXPC-3; assay: Antiproliferative activity against human BXPC-3 cells assessed as inhibition of cell growth incubated for 72 hrs by cell-titer glo assay; format: functional, cell-based; details: BXPC-3, 72 h; method in brief: as §1
# [13] = biological target: Tyrosine-protein kinase Lyn (Homo sapiens, UniProt P07948); assay: Inhibition of N-terminal his6-tagged recombinant full-length human Lyn expressed in Sf21 cells assessed as residual activity at 0.1 uM relative to control
# Tyrosine-protein kinase Lyn, sequence (P07948 2-512 limits assumed): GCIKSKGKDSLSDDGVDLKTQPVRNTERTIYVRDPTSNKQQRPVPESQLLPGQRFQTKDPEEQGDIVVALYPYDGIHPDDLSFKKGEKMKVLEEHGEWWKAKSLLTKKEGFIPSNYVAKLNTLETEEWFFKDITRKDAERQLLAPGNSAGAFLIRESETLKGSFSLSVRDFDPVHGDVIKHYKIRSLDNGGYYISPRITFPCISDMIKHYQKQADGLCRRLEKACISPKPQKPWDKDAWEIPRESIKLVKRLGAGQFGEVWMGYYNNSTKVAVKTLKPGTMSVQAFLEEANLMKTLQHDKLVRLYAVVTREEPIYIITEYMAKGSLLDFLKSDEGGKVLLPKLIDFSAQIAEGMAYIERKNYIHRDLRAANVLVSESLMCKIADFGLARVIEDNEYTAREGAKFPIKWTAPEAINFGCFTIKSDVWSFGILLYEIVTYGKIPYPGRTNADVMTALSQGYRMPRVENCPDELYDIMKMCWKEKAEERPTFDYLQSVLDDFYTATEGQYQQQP
# [14] = biological target: PAS domain-containing serine/threonine-protein kinase (Homo sapiens) (UniProt Q96RG2); assay: Inhibition of human PASK assessed as residual activity at 0.1 uM relative to control
# PAS domain-containing serine/threonine-protein kinase (Homo sapiens), sequence (Q96RG2 whole entry, the tested form may be a part): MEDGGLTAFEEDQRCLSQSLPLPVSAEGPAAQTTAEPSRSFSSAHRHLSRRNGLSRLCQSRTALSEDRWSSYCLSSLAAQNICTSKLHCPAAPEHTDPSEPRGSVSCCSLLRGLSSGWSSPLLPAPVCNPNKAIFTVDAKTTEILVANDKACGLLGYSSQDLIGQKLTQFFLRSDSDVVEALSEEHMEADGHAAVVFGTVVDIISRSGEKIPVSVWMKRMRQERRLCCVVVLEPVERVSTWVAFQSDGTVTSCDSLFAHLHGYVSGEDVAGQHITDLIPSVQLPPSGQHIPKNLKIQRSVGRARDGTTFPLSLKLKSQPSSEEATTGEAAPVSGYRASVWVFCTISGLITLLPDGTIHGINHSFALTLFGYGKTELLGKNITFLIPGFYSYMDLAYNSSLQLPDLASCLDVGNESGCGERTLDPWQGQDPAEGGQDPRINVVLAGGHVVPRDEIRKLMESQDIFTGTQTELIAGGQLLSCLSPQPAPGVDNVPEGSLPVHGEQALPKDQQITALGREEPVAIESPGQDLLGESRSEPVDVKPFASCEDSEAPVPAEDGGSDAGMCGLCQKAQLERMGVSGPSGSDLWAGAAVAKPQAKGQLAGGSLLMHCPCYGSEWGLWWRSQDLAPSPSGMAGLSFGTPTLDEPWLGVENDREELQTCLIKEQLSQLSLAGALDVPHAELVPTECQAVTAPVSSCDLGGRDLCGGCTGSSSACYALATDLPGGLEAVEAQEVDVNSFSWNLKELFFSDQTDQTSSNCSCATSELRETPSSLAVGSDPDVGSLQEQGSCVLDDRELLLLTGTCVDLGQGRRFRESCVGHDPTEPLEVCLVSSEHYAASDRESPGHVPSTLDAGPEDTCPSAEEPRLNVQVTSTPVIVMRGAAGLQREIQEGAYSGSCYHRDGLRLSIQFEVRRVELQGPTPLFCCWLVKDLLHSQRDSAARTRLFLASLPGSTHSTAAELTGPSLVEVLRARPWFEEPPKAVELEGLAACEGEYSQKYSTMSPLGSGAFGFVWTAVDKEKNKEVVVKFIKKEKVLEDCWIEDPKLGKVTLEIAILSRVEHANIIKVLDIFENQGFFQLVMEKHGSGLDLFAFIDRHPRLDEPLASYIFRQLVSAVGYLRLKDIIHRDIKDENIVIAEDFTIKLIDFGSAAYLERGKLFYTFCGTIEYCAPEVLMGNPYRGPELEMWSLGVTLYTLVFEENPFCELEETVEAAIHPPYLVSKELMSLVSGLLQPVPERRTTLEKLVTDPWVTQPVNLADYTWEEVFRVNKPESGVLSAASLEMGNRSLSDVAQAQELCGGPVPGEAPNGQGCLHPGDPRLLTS
# [15] = tested on: Platelet-derived growth factor receptor alpha (Homo sapiens), P16234 [D842V]; assay: Inhibition of N-terminal His6-tagged recombinant human PDGFRalpha (550 to end residues) D842V mutant expressed in baculovirus infected Sf21 cells assessed as residual activity at 0.1 uM relative to control
# [16] = tested on: NCI-H1975; assay: Antiproliferative activity against human NCI-H1975 cells assessed as inhibition of cell growth incubated for 72 hrs by cell-titer glo assay; format: functional, cell-based; details: NCI-H1975, 72 h; method in brief: as §2
# [17] = biological target: NUAK family SNF1-like kinase 1 (Homo sapiens) (UniProt O60285); assay: Inhibition of N-terminal 6His-tagged recombinant human ARK5 (2 to end residues) expressed in baculovirus infected Sf21 cells assessed as residual activity at 1 uM relative to control
# NUAK family SNF1-like kinase 1 (Homo sapiens), sequence (O60285 whole entry): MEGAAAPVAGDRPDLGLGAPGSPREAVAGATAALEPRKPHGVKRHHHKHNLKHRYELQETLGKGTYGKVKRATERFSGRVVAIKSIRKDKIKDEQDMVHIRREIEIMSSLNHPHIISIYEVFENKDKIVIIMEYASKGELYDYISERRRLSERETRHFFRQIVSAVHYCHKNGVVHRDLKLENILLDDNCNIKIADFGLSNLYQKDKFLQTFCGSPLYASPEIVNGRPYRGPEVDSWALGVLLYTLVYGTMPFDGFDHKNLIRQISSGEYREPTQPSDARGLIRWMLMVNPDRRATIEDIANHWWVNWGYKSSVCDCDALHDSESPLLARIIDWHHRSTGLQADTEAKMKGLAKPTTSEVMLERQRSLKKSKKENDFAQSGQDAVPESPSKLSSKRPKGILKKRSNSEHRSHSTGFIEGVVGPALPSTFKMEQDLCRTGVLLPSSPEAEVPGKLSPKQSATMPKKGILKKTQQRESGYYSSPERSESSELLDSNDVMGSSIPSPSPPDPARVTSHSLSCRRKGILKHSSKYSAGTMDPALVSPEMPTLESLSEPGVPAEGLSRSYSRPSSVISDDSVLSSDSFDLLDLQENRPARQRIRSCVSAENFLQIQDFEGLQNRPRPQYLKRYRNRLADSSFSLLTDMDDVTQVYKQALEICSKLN
# [18] = tested on: MeWo; assay: Antiproliferative activity against human MeWo cells assessed as inhibition of cell growth incubated for 72 hrs by cell-titer glo assay; format: functional, cell-based; method in brief: as §2
# [19] = tested on: Toledo; assay: Antiproliferative activity against human Toledo cells assessed as inhibition of cell growth incubated for 72 hrs by cell-titer glo assay; format: functional, cell-based
# [20] = Antiproliferative activity against human GM13705 cells assessed as inhibition of cell growth incubated for 72 hrs by cell-titer glo assay; format: functional, cell-based; details: GM13705, 72 h; method in brief: as §3
# [21] = tested on: SW48; assay: Antiproliferative activity against human SW48 cells assessed as inhibition of cell growth incubated for 72 hrs by cell-titer glo assay; format: functional, cell-based; details: SW48, 72 h
# [22] = Tmax in Sprague-Dawley rat at 10 mg/kg, po by LC-MS analysis; format: ADME, organism-based; details: in vivo
# [23] = biological target: Calcium/calmodulin-dependent protein kinase type II subunit delta (Homo sapiens) (UniProt Q13557); assay: Inhibition of recombinant full length human CaMKIIdelta assessed as residual activity at 0.1 uM relative to control
# [24] = tested on: HCC1395; assay: Antiproliferative activity against human HCC1395 cells assessed as inhibition of cell growth incubated for 72 hrs by cell-titer glo assay; format: functional, cell-based; details: HCC1395, 72 h; method in brief: as §3
# [25] = biological target: Mitogen-activated protein kinase 14 (Homo sapiens, UniProt Q16539); assay: Inhibition of P38alpha (unknown origin) in presence of [gamma-33P]ATP
# [26] = tested on: SNB-19; assay: Antiproliferative activity against human SNB-19 cells assessed as inhibition of cell growth incubated for 72 hrs by cell-titer glo assay; format: functional, cell-based; details: SNB-19, 72 h
# [27] = tested on: SW480; assay: Antiproliferative activity against human SW480 cells assessed as inhibition of cell growth incubated for 72 hrs by cell-titer glo assay; format: functional, cell-based; details: SW480, 72 h
# [28] = tested on: NCI-H1437; assay: Antiproliferative activity against human NCI-H1437 cells assessed as inhibition of cell growth incubated for 72 hrs by cell-titer glo assay; format: functional, cell-based; details: NCI-H1437, 72 h; method in brief: as §2
# [29] = biological target: Dual specificity tyrosine-phosphorylation-regulated kinase 2 (Homo sapiens) (UniProt Q92630); assay: Inhibition of 6His-tagged recombinant full-length human DYRK2 expressed in baculovirus infected Sf21 cells assessed as residual activity at 1 uM relative to control
# Dual specificity tyrosine-phosphorylation-regulated kinase 2 (Homo sapiens), sequence (Q92630 whole entry, the tested form may be a part): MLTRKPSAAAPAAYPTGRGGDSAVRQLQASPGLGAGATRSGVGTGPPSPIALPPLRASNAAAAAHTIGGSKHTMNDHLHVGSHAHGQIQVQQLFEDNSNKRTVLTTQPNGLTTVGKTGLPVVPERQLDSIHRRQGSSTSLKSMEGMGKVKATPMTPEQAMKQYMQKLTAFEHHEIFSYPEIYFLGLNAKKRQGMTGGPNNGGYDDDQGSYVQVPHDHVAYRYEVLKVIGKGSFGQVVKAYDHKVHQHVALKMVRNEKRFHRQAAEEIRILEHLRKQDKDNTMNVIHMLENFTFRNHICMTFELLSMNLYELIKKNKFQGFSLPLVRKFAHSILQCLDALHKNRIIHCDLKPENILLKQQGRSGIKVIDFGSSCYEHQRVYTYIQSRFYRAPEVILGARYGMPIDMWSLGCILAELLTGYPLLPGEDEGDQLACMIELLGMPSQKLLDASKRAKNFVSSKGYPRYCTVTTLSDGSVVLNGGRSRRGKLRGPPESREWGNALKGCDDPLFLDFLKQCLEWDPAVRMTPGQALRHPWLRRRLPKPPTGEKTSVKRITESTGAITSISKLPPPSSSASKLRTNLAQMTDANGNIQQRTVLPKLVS
# [30] = biological target: Insulin receptor-related protein (Homo sapiens) (UniProt P14616); assay: Inhibition of N-terminal 6His-tagged recombinant human IRR (944 to 1266 residues) expressed in baculovirus infected Sf21 cells assessed as residual activity at 1 uM relative to control
smiles,measurement,setting,value
CN1CCN(c2ccc(OC(F)(F)F)c(Nc3ncc4c(n3)-c3c(c(C(N)=O)nn3CCO)CC4)c2)CC1 [ONVANSERTIB],Activity,[1],90%
same,IC50,[2],1070 nM
same,Activity,[3],Active
same,IC50,[4],196 nM
same,IC50,[5],58 nM
same,inhibition,[6],40.2%
same,IC50,[7],26 nM
same,Activity,[8],43%
same,Tmax,[9],0.4 h
same,IC50,[10],65 nM
same,Activity,[11],42%
same,IC50,[12],117 nM
same,Activity,[13],156%
same,Activity,[14],127%
same,Activity,[15],122%
same,IC50,[16],398 nM
same,Activity,[17],93%
same,IC50,[18],237 nM
same,IC50,[19],42 nM
same,IC50,[20],162 nM
same,IC50,[21],32 nM
same,Tmax,[22],3 h
same,Activity,[23],88%
same,IC50,[24],49 nM
same,IC50,[25],> 10000 nM
same,IC50,[26],224 nM
same,IC50,[27],618 nM
same,IC50,[28],39 nM
same,Activity,[29],83%
same,Activity,[30],114%
